ChEMBL document CHEMBL1938272 (Bioorg Med Chem, 2012)

Tests used:
[1] = biological target: NAD(P)H dehydrogenase [quinone] 1 (Mus musculus) (UniProt Q64669); experiment: Induction of QR1 activity in mouse Hepa-1c1c7 cells using MTT as substrate by spectrophotometry; assay type: cell-based
Summary of the method: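 Mouse hepatoma Hepa 1c1c7 cells were incubated with compound, then permeabilised with digitonin. QR1 activity was read as MTT reduction to formazan at 595 nm, with crystal violet total protein run in parallel. Induction ratio is activity versus control; CD is the concentration doubling activity, derived only when the ratio is above 2.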

[2] = system: Radical scavenging activity; experiment: Antioxidant activity assessed as DPPH free radical scavenging activity at 400 uM after 30 mins by spectrophotometry; assay type: functional
[3] = biological target: NAD(P)H dehydrogenase [quinone] 1 (Mus musculus) (UniProt Q64669); experiment: Induction of QR1 activity in mouse BPrc1 cells using MTT as substrate by spectrophotometry; assay type: cell-based
[4] = system: MCF7; experiment: Antiproliferative activity against human MCF7 cells after 72 hrs by SRB assay; assay type: functional, cell-based; conditions: MCF7, 72 h
Summary of the method: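 MCF-7 breast cancer cells exposed to serially diluted compounds (DMSO) for 72 h at 37 °C in CO2 incubator; fixed with 10% trichloroacetic acid, stained with 0.4% SRB, OD read at 515 nm. Zero-day control of 1 × 10^4 cells per well processed after 30 min. Survival = (OD test − OD zero-day)/(OD control − OD zero-day) × 100; IC50 from survival.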

[5] = biological target: NAD(P)H dehydrogenase [quinone] 1 (Mus musculus) (UniProt Q64669); experiment: Induction of QR1-mediated cytoprotective activity in mouse TAOc1 mutant Hepa cells at 50 uM assessed as cell survival; assay type: cell-based
[6] = biological target: T1, Aromatase (Homo sapiens, UniProt P11511); conditions: 2 h, read-out: Imax
T1 sequence (P11511 whole entry): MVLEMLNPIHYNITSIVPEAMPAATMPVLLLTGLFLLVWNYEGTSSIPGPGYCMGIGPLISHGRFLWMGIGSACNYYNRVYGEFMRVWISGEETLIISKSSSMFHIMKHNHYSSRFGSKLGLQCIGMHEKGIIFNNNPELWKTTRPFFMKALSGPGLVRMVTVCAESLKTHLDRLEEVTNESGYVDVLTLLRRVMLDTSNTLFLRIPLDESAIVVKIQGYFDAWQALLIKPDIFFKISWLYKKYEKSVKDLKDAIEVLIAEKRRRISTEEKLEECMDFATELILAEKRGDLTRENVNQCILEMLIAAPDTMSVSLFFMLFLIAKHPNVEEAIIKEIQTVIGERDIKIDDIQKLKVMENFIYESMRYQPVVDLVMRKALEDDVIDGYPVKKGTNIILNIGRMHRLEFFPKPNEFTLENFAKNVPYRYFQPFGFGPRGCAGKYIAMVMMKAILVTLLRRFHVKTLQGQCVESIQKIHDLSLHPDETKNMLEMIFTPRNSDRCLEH

[7] = biological target: NAD(P)H dehydrogenase [quinone] 1 (Mus musculus) (UniProt Q64669); experiment: Induction of QR1 activity in mouse TAOc1 mutant Hepa cells using MTT as substrate by spectrophotometry; assay type: cell-based
[8] = biological target: NAD(P)H dehydrogenase [quinone] 1 (Mus musculus) (UniProt Q64669); experiment: Induction of QR1-mediated cytoprotective activity in mouse Hepa-1c1c7 cells at 50 uM assessed as cell survival; assay type: cell-based
[9] = system: RAW264.7; experiment: Antiinflammatory activity in mouse RAW264.7 cells assessed as inhibition of LPS-induced NO production at 40 uM preincubated for 30 mins before LPS challenge by Griess method
[10] = biological target: NAD(P)H dehydrogenase [quinone] 1 (Mus musculus) (UniProt Q64669); experiment: Induction of QR1-mediated cytoprotective activity in mouse BPrc1 cells at 50 uM assessed as cell survival; assay type: cell-based
[11] = system: HEK293; experiment: Inhibition of TNFalpha-activated NF-kappaB expressed in HEK293 cells at 50 uM by luciferase reporter gene assay; assay type: cell-based
[12] = biological target: T1, Aromatase
[13] = Inhibition of TNFalpha-activated NF-kappaB expressed in HEK293 cells by luciferase reporter gene assay; assay type: cell-based
[14] = system: RAW264.7; experiment: Antiinflammatory activity in mouse RAW264.7 cells assessed as inhibition of LPS-induced NO production preincubated for 30 mins before LPS challenge measured after 24 hrs by Griess method; assay type: functional, cell-based
[15] = biological target: T1, Aromatase; experiment: Ratio of trans-resveratrol IC50 to compound IC50 for human aromatase

NAD(P)H dehydrogenase [quinone] 1 (Mus musculus), sequence (Q64669 whole entry): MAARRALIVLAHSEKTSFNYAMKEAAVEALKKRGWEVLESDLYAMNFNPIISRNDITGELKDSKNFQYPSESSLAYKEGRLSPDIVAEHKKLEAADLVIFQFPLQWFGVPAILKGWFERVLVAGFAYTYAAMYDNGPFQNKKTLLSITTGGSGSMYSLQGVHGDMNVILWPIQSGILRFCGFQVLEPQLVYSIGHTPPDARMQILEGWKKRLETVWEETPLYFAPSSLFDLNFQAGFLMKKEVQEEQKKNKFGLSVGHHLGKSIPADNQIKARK

Row | Compound | CD [1] | inhibition [2] | CD [3] | IC50 [4] | Survival [5] | inhibition at 50 µM [6] | CD [7] | Survival [8] | inhibition at 40 µM [9] | Survival [10] | inhibition [11] | IC50 [12] | IC50 [13] | IC50 [14] | Ratio IC50 [15]
1 | Cc1cc(Cl)ccc1-c1nsc(-c2ccc(Cl)cc2C)n1 | 0.44 µM | 3.7% | 2.8 µM | 39.5 µM | 71% | 35.3% | 3.8 µM | 77.3% | 10.1% | 94.7% | 0% | > 50 µM |  |  | 
2 | Nc1ccc(-c2nsc(-c3ccc(N)cc3)n2)cc1 |  |  |  | 30.8 µM |  | 70.4% |  | 66.1% |  |  |  | 26.5 µM | 7.6 µM | 23.3 µM | 
3 | COc1cccc(-c2nsc(-c3cccc(OC)c3)n2)c1 | 4.03 µM | -2.1% |  | 24.2 µM | 76.3% | 26.6% |  | 63.7% | 17.6% | 97.1% | 93.9% | > 50 µM | 0.4 µM |  | 
4 | Ic1ccccc1-c1nsc(-c2ccccc2I)n1 |  | 3.4% | 8.1 µM |  | 69.8% | 39.4% | 6.3 µM | 48.8% | 30% | 95.1% |  | > 50 µM |  | 30 µM | 
5 | c1cc(-c2nsc(-c3ccncc3)n2)ccn1 |  | -35.6% |  |  |  | 98% |  | 86.6% | 0.9% |  | 7.2% | 0.8 µM |  |  | 30
6 | Cc1ccc(Cl)cc1-c1nsc(-c2cc(Cl)ccc2C)n1 | 0.47 µM | 1.3% | 4.4 µM | 29 µM | 80.2% | 22% | 2 µM | 37.9% | 25.9% | 91.5% | 29.7% | > 50 µM |  |  | 
7 | c1ccc(-c2nsc(-c3ccccc3)n2)cc1 |  |  | 49.7 µM | 24.4 µM | 85.9% | 60.2% | 18.6 µM | 50.3% | 55.7% | 77.8% |  | > 50 µM | 47.4 µM |  | 
8 | Oc1cccc(-c2nsc(-c3cccc(O)c3)n2)c1 |  |  |  |  | 63.7% | 24.4% |  | 4% | 47.4% | 94.3% |  | > 50 µM | 38.1 µM |  | 
9 | Cc1c(Cl)cccc1-c1nsc(-c2cccc(Cl)c2C)n1 | 4 µM | 2.3% | 38.2 µM | 30.3 µM | 68% | 19.8% | 48.7 µM | 96% | 24.5% | 100% | 20.3% | > 50 µM |  |  | 
10 | Oc1ccc(-c2nsc(-c3ccc(O)cc3)n2)cc1 |  | 3.4% |  | 4.7 µM |  | 50.4% |  | 36.5% | 93.7% |  |  | > 50 µM | 19.3 µM | 13.5 µM | 
11 | Cc1cccc(-c2nsc(-c3cccc(C)c3)n2)c1 | 4 µM | 1.9% |  | 22.1 µM | 94.9% | 32.9% |  | 33.7% | 0.9% | 100% |  | > 50 µM | 0.8 µM |  | 
12 | Brc1cccc(-c2nsc(-c3cccc(Br)c3)n2)c1 | 0.059 µM | 1% | 6.5 µM | 31 µM | 77.7% | 48.4% | 2.5 µM | 79.3% | 22.8% | 92.3% | 0% | > 50 µM |  |  | 
13 | c1cncc(-c2nsc(-c3cccnc3)n2)c1 | 53.1 µM |  |  |  | 71.6% | 97.2% |  | 73.5% | 1.3% | 87.8% | 30.9% | 0.2 µM |  |  | 125
